Experimental data taken from ChEMBL document CHEMBL1146219, “Synthesis and evaluation of novel radioiodinated benzamides for malignant melanoma” (J Med Chem, 2007).

Experiments:
Details in all cases: in vivo
[1] = test system: Blood; test: Biodistribution in blood of B16F0 tumor bearing C57BL/6J mouse at 0.37-0.74 MBq, iv after 24 hrs; format: ADME, organism-based
Summary of the method: (§1)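 Female C57BL/6J mice (15-18 g) were given B16F0 cells subcutaneously in the left flank (0.1 mL of 3 × 10⁶ viable cells/mL in Ca²⁺/Mg²⁺-free PBS) at 6-7 weeks and used after ten days. [¹²³I]benzamide (0.37-0.74 MBq, 100 µL, saline) was injected via the tail vein. Groups of n = 5 were killed by CO₂ and cervical dislocation. Organs were weighed and γ-counted, and the carcass was counted too.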

[2] = Biodistribution in melanoma of B16F0 tumor bearing C57BL/6J mouse at 0.37-0.74 MBq, iv after 1 hr; format: ADME, organism-based, B16-F0; summary of the method: as §1
[3] = Biodistribution in melanoma of B16F0 tumor bearing C57BL/6J mouse at 0.37-0.74 MBq, iv after 6 hrs; format: ADME, organism-based, B16-F0
Summary of the method: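 Female C57BL/6J mice (15-18 g) carrying s.c. B16F0 flank tumors (0.1 mL of 3 × 10⁶ viable cells per mL in Ca²⁺/Mg²⁺-free PBS, inoculated at 6-7 weeks, used 10 days later). [¹²³I]tracer 0.37-0.74 MBq in saline, 100 µL, tail-vein i.v. Groups of n = 5 killed at 1-72 h. Organs weighed and γ-counted, carcass activity also counted, values as %ID/g.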

[4] = Biodistribution in melanoma of B16F0 tumor bearing C57BL/6J mouse at 0.37-0.74 MBq, iv after 24 hrs; format: ADME, organism-based, B16-F0; summary of the method: as §1
[5] = test system: Liver; test: Biodistribution in liver of B16F0 tumor bearing C57BL/6J mouse at 0.37-0.74 MBq, iv after 1 hr; format: ADME, organism-based; summary of the method: as §1
[6] = test system: Liver; test: Biodistribution in liver of B16F0 tumor bearing C57BL/6J mouse at 0.37-0.74 MBq, iv after 6 hrs; format: ADME, organism-based; summary of the method: as §1
[7] = test system: Liver; test: Biodistribution in liver of B16F0 tumor bearing C57BL/6J mouse at 0.37-0.74 MBq, iv after 24 hrs; format: ADME, organism-based; summary of the method: as §1
[8] = test system: Kidney; test: Biodistribution in kidney of B16F0 tumor bearing C57BL/6J mouse at 0.37-0.74 MBq, iv after 1 hr; format: ADME, organism-based; summary of the method: as §1
[9] = test system: Kidney; test: Biodistribution in kidney of B16F0 tumor bearing C57BL/6J mouse at 0.37-0.74 MBq, iv after 6 hrs; format: ADME, organism-based; summary of the method: as §1
[10] = test system: Kidney; test: Biodistribution in kidney of B16F0 tumor bearing C57BL/6J mouse at 0.37-0.74 MBq, iv after 24 hrs; format: ADME, organism-based; summary of the method: as §1
[11] = test system: Lung; test: Biodistribution in lung of B16F0 tumor bearing C57BL/6J mouse at 0.37-0.74 MBq, iv after 1 hr; format: ADME, organism-based; summary of the method: as §1
[12] = test system: Lung; test: Biodistribution in lung of B16F0 tumor bearing C57BL/6J mouse at 0.37-0.74 MBq, iv after 6 hrs; format: ADME, organism-based; summary of the method: as §1
[13] = test system: Lung; test: Biodistribution in lung of B16F0 tumor bearing C57BL/6J mouse at 0.37-0.74 MBq, iv after 24 hrs; format: ADME, organism-based; summary of the method: as §1
[14] = test system: Heart; test: Biodistribution in heart of B16F0 tumor bearing C57BL/6J mouse at 0.37-0.74 MBq, iv after 1 hr; format: ADME, organism-based; summary of the method: as §1
[15] = test system: Heart; test: Biodistribution in heart of B16F0 tumor bearing C57BL/6J mouse at 0.37-0.74 MBq, iv after 6 hrs; format: ADME, organism-based; summary of the method: as §1
[16] = test system: Heart; test: Biodistribution in heart of B16F0 tumor bearing C57BL/6J mouse at 0.37-0.74 MBq, iv after 24 hrs; format: ADME, organism-based; summary of the method: as §1
[17] = test system: Brain; test: Biodistribution in brain of B16F0 tumor bearing C57BL/6J mouse at 0.37-0.74 MBq, iv after 1 hr; format: ADME, organism-based; summary of the method: as §1
[18] = test system: Brain; test: Biodistribution in brain of B16F0 tumor bearing C57BL/6J mouse at 0.37-0.74 MBq, iv after 6 hrs; format: ADME, organism-based; summary of the method: as §1
[19] = test system: Brain; test: Biodistribution in brain of B16F0 tumor bearing C57BL/6J mouse at 0.37-0.74 MBq, iv after 24 hrs; format: ADME, organism-based; summary of the method: as §1
[20] = test system: Blood; test: Biodistribution in blood of B16F0 tumor bearing C57BL/6J mouse at 0.37-0.74 MBq, iv after 1 hr; format: ADME, organism-based; summary of the method: as §1
[21] = test system: Blood; test: Biodistribution in blood of B16F0 tumor bearing C57BL/6J mouse at 0.37-0.74 MBq, iv after 6 hrs; format: ADME, organism-based; summary of the method: as §1

Structure (SMILES) | Drug uptake [1] | Drug uptake [2] | Drug uptake [3] | Drug uptake [4] | Drug uptake [5] | Drug uptake [6] | Drug uptake [7] | Drug uptake [8] | Drug uptake [9] | Drug uptake [10] | Drug uptake [11] | Drug uptake [12] | Drug uptake [13] | Drug uptake [14] | Drug uptake [15] | Drug uptake [16] | Drug uptake [17] | Drug uptake [18] | Drug uptake [20] | Drug uptake [21] | also measured
CCCN(CCC)CCCCNC(=O)c1cc([123I])c(NC(C)=O)cc1OC | 0.15 % ID/g | 8 % ID/g | 6.8 % ID/g | 5.1 % ID/g | 7.3 % ID/g | 1.8 % ID/g | 0.64 % ID/g | 14.1 % ID/g | 1 % ID/g | 0.18 % ID/g | 1.7 % ID/g | 0.8 % ID/g | 0.14 % ID/g | 0.93 % ID/g | 0.49 % ID/g | 0.14 % ID/g | 0.07 % ID/g | 0.05 % ID/g | 1.7 % ID/g | 1.1 % ID/g | Drug uptake [19]: 0.01 % ID/g
COc1cc(NC(C)=O)c([123I])cc1C(=O)NCCCCN(C)C(C)C | 0.02 % ID/g | 5.5 % ID/g | 6 % ID/g | 3.7 % ID/g | 9.5 % ID/g | 1.5 % ID/g | 0.42 % ID/g | 5.7 % ID/g | 0.69 % ID/g | 0.06 % ID/g | 1.5 % ID/g | 0.5 % ID/g | 0.06 % ID/g | 0.84 % ID/g | 0.3 % ID/g | 0.07 % ID/g | 0.07 % ID/g | 0.03 % ID/g | 1.3 % ID/g | 0.68 % ID/g | Drug uptake [19]: 0.07 % ID/g
CCCN(CCC)CCCCNC(=O)c1ccc([123I])cc1 | 0.08 % ID/g | 6.2 % ID/g | 7.5 % ID/g | 6.9 % ID/g | 49.1 % ID/g | 33 % ID/g | 2.9 % ID/g | 8.6 % ID/g | 5.4 % ID/g | 0.52 % ID/g | 8.2 % ID/g | 3.9 % ID/g | 0.39 % ID/g | 1.9 % ID/g | 0.81 % ID/g | 0.12 % ID/g | 0.5 % ID/g | 0.17 % ID/g | 0.52 % ID/g | 0.35 % ID/g | Drug uptake [19]: 0.04 % ID/g
O=C(NC1CCN(CCO)CC1)c1ccc([123I])cc1 | 0.04 % ID/g | 5.9 % ID/g | 11.7 % ID/g | 9.2 % ID/g | 17.1 % ID/g | 9.2 % ID/g | 5.4 % ID/g | 10.6 % ID/g | 3.2 % ID/g | 1.2 % ID/g | 17.8 % ID/g | 4.7 % ID/g | 1.44 % ID/g | 3.1 % ID/g | 0.93 % ID/g | 0.49 % ID/g | 1 % ID/g | 0.46 % ID/g | 1 % ID/g | 0.21 % ID/g | Drug uptake [19]: 0.15 % ID/g
O=C(NCCCCN1CC2CCC1C2)c1ccc([123I])cc1 (stereo unspecified) | 0.03 % ID/g | 3.8 % ID/g | 3.5 % ID/g | 3.4 % ID/g | 43.2 % ID/g | 27 % ID/g | 3.5 % ID/g | 15.2 % ID/g | 4.9 % ID/g | 0.59 % ID/g | 6.9 % ID/g | 2.1 % ID/g | 0.4 % ID/g | 1.05 % ID/g | 0.44 % ID/g | 0.13 % ID/g | 0.1 % ID/g | 0.06 % ID/g | 0.48 % ID/g | 0.24 % ID/g | Drug uptake [19]: 0.01 % ID/g
CCN(CC)CCNC(=O)c1ccccc1[123I] | 0.06 % ID/g | 7.1 % ID/g | 8.8 % ID/g | 3 % ID/g | 6.8 % ID/g | 0.73 % ID/g | 0.1 % ID/g | 6.8 % ID/g | 0.76 % ID/g | 0.06 % ID/g | 4.5 % ID/g | 0.82 % ID/g | 0.09 % ID/g | 2 % ID/g | 0.4 % ID/g | 0.07 % ID/g | 1.3 % ID/g | 0.11 % ID/g | 1.9 % ID/g | 1.2 % ID/g | Drug uptake [19]: 0.01 % ID/g
COc1cc(NC(C)=O)c([123I])cc1C(=O)NCCCCN1CC2CCC1C2 (stereo unspecified) | 0.02 % ID/g | 3.4 % ID/g | 2.8 % ID/g | 1.4 % ID/g | 7.1 % ID/g | 0.8 % ID/g | 0.19 % ID/g | 3.7 % ID/g | 0.67 % ID/g | 0.03 % ID/g | 2.6 % ID/g | 0.68 % ID/g | 0.04 % ID/g | 0.94 % ID/g | 0.3 % ID/g | 0.03 % ID/g | 0.08 % ID/g | 0.03 % ID/g | 1.92 % ID/g | 0.78 % ID/g | –
